These results are taken from ChEMBL document CHEMBL3745658, “An Orally Bioavailable, Indole-3-glyoxylamide Based Series of Tubulin Polymerization Inhibitors Showing Tumor Growth Inhibition in a Mouse Xenograft Model of Head and Neck Cancer” (J Med Chem, 2015).

Converted amounts (≈) assume the structure as drawn. The source made the active and inactive calls. No cut-off for these calls is given here.

As usually defined, the kinetic solubility is solubility judged after dilution from a stock solution rather than from solid. By solubility is commonly meant the dissolved amount per volume that the medium holds. Higher therefore signals a readily soluble substance. Broadly, the half-life is how long it takes for the measured level to halve. As a reminder, the Papp A→B is how fast a substance crosses the layer from the apical side. Broadly, the efflux ratio is the permeability from basolateral to apical divided by that in the opposite direction, in the common usage. The IC50 is the concentration needed to halve the response being measured.

In one data set the test system is FaDu. The data set is described as follows: Cytotoxicity against human FADU cells assessed as reduction in cell viability after 72 hrs by MTT assay. It counts as functional. The conditions noted are these: read-out: LC50 (the source's name).
Data set [1] deals with T1, Tubulin (Sus scrofa) (UniProt P02554+P02550). The data set is described as follows: Displacement of [3H]-paclitaxel from biotinylated porcine tubulin after 25 mins by competitive binding assay. It counts as protein assay. In short, it runs like this:
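Biotinylated porcine tubulin precoupled to SPA beads for 30 min at 4 °C, then 0.05 μM [3H]-paclitaxel and test compound added in G-PEM with 1 mM GTP, 3% DMSO, duplicate wells, 25 min at rt. Nonspecific binding taken with 1000-fold unlabeled excess. IC50 from seven-point semilog curves, four-parameter fit.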
On the technique in general: In a radioligand displacement assay an active substance lowers the binding of a labelled ligand.

Data set [2] in a line: Solubility in 2% DMSO containing 50 mM potassium phosphate buffer solution at pH 7.4 by dynamic light scattering method. The conditions noted are these: 50 mM potassium phosphate buffer with 2% DMSO.
Data set [3] can be described thus: Solubility in 2% DMSO containing 50 mM potassium phosphate buffer solution pH 7.4 at 10 uM by dynamic light scattering method. Conditions: pH 7.4, 10 µM.
Data set [4] has as its target T1, Tubulin (Sus scrofa). The data set is described as follows: Displacement of [3H]-vinblastine from biotinylated porcine tubulin after 15 mins by competitive binding assay. It counts as protein assay. In outline: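 Biotinylated porcine tubulin, 0.2 μM [3H]-vinblastine, SPA beads and test compound combined together in G-PEM with 1 mM GTP, 3% DMSO, duplicate wells, 15 min at rt before counting. Nonspecific binding taken with 1000-fold unlabeled excess. IC50 from seven-point semilog curves, four-parameter fit.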

Data set [5] is described as follows: Metabolic stability in CD-1 mouse liver microsomes assessed as half life at 1 uM preincubated for 5 mins before addition of NADPH by LC-MS/MS method. It counts as ADME.
The target of data set [6] is T1, Tubulin (Sus scrofa). The data set is described as follows: (§1) Displacement of [3H]-colchicine from biotinylated porcine tubulin after 2 hrs by competitive binding assay. It counts as protein assay. In outline: (§2)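 Biotinylated porcine tubulin (750 ng/well) with 0.1 μM [3H]-colchicine and test compound in G-PEM with 1 mM GTP, 3% DMSO, duplicate wells, 2 h at 37 °C. Streptavidin SPA beads then added for 45 min at 37 °C. Nonspecific binding taken with 1000-fold unlabeled excess. IC50 from seven-point semilog curves, four-parameter fit.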

The next data set deals with MES-SA/Dx5. The data set is described as follows: Cytotoxicity against multidrug resistant human MES-SA/Dx5 cells assessed as reduction in cell viability after 72 hrs by MTT assay. It counts as functional, cell-based. In outline: (§3)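 Cells plated at an appropriate density and left 24 h to attach, then dosed in triplicate with compound diluted from 10 mM DMSO stocks into full growth medium (added at 2× final concentration). After 72 h, cells PBS-washed and given MTT (0.5 mg/mL in PBS) for 45−60 min. Formazan dissolved in 0.1 M HCl/2-propanol, A570 read (650 nm reference). Viability normalised to DMSO control; LC50 by nonlinear regression.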
Background: Tetrazolium dyes change colour on reduction, which living cells bring about.

Data set [7] is described as follows: Apparent permeability from apical to basolateral side in human Caco2 cells at 10 uM at pH 7.4 after 60 mins by mass spectrometry. The conditions noted are these: Caco-2, pH 7.4.
A short description of data set [8]: Aqueous solubility of the compound by UV-HPLC.
Data set [9] in a line: Efflux ratio of apparent permeability from basolateral to apical side over apical to basolateral side in human Caco2 cells. The conditions noted are these: Caco-2.
The target of data set [10] is T2, Tubulin (Sus scrofa, UniProt P02554+P02550). The description is as §1. It counts as protein assay. In outline:
as §2

Data set [11] deals with T2, Tubulin. The experiment in a line: Inhibition of porcine brain tubulin polymerization assessed as reduction in GTP-induced microtubule assembly after 60 mins by OD340 method.
A further data set relates to SK-MEL-28. The data set is described as follows: Cytotoxicity against human SK-MEL-28 cells assessed as reduction in cell viability after 72 hrs by MTT assay. It counts as functional, cell-based. In outline: as §3
For another data set, the system named is SH-SY5Y. The experiment in a line: Cytotoxicity against human SH-SY5Y cells assessed as reduction in cell viability after 72 hrs by MTT assay. It counts as functional, cell-based. In short, it runs like this:
as §3

A further data set has as its system SCC-4. The experiment in a line: Cytotoxicity against human SCC4 cells assessed as reduction in cell viability after 72 hrs by MTT assay. It counts as functional, cell-based. In short, it runs like this: as §3
For a further data set, the system named is MES-SA. The experiment in a line: Cytotoxicity against human MES-SA cells assessed as reduction in cell viability after 72 hrs by MTT assay. It counts as functional, cell-based. In short, it runs like this: as §3
The target in data set [12] is T1, Tubulin (Sus scrofa). The data set is described as follows: Potency index, ratio of vincristine IC50 to docetaxel IC50 for displacement of [3H]-paclitaxel from biotinylated porcine tubulin. It counts as protein assay.

On to `CCn1cc(C(=O)C(=O)Nc2ccc(OC)nc2)c2ccccc21`, for which the CC50 with FaDu is 219 nM. The result at Tubulin (Sus scrofa) [1] was inactive. In [2], this compound gave a solubility (kinetic) of 10 µM (≈ 3.23 µg/mL). Moreover, in [3], the solubility entry was “soluble”. In addition, on Tubulin (Sus scrofa) [4], the outcome was Active.

`COCCn1cc(C(=O)C(=O)Nc2ccc(OCC(=O)O)nc2)c2ccccc21`: the CC50 with FaDu was > 10000 nM. In data set [2], the kinetic solubility was > 200 µM.

In the case of `COc1ccc(NC(=O)C(=O)c2cn(CCOC(C)C)c3ccccc23)cn1`, in the data set with FaDu, the CC50 worked out at 211 nM. In [5], the half-life at 1 µM amounted to 23 min.

Turning to `COc1cc([C@@H]2c3cc4c(cc3[C@H](O)[C@H]3COC(=O)[C@H]23)OCO4)cc(OC)c1OC`, the result at Tubulin (Sus scrofa) [6] was Active.

In the case of `CC(=O)O[C@@]12CO[C@@H]1C[C@H](O)[C@@]1(C)C(=O)[C@H](O)C3=C(C)[C@@H](OC(=O)[C@H](O)[C@@H](NC(=O)OC(C)(C)C)c4ccccc4)C[C@@](O)([C@@H](OC(=O)c4ccccc4)[C@H]21)C3(C)C`, the result at Tubulin (Sus scrofa) [1] and at Tubulin (Sus scrofa) [4] was Active. In addition, the result at Tubulin (Sus scrofa) [6] was inactive.

Consider `COc1cc2c(c(OC)c1OC)-c1ccc(OC)c(=O)cc1[C@@H](NC(C)=O)CC2`, for which the outcome in the data set on MES-SA/Dx5 was inactive.

For `COc1ccc(NC(=O)C(=O)c2cn(C(C)C)c3ncccc23)cn1`, the CC50 with FaDu stood at 126 nM. In addition, the result on Tubulin (Sus scrofa) [1] and at Tubulin (Sus scrofa) [4] was inactive.

In the case of `COc1ccc(NC(=O)C(=O)c2cn(C(C)C)c3ccccc23)cn1`, the CC50 in the data set with FaDu was 85 nM. In addition, the Papp A→B at 1 h, 10 µM in [7] was determined as 19.8 ×10⁻⁶ cm/s. In addition, the result at Tubulin (Sus scrofa) [1] was inactive. The solubility (kinetic) in [2] stood at 20 µM (≈ 6.75 µg/mL). For the same compound, the solubility is 10 µM (≈ 3.37 µg/mL) in data set [8] and “soluble” in data set [3]. Also, the efflux ratio in data set [9] was 1.4. Further, the IC50 on Tubulin [10] is 1600 nM; on Tubulin [11], 14900 nM. Also, the result at Tubulin (Sus scrofa) [4] was Active. In addition, the half-life at 1 µM in data set [5] came out at 5 min.

`COCCn1cc(C(=O)C(=O)Nc2ccc(OC)nc2)c2ccccc21`: the CC50 with FaDu came to 17 nM. Besides, the result in the data set with SK-MEL-28, with SH-SY5Y, in the data set on MES-SA/Dx5, in the data set on SCC-4 and in the data set with MES-SA was Active. Also, the half-life at 1 µM in data set [5] amounted to 11 min.

For `COCCn1cc(C(=O)C(=O)Nc2ccc(OC(F)(F)F)cc2)c2ccccc21`, the CC50 with FaDu came out at 487 nM. In addition, the result at Tubulin (Sus scrofa) [1] was inactive. Moreover, on Tubulin (Sus scrofa) [4], the result was Active.

On to `COc1ncc(NC(=O)C(=O)c2cn(C(C)C)c3ccccc23)cn1`, for which the CC50 in the data set with FaDu came to 171 nM. For the same compound, in data set [7], the Papp A→B at 1 h, 10 µM worked out at 39.8 ×10⁻⁶ cm/s. Moreover, the efflux ratio in data set [9] amounted to 1. The half-life at 1 µM in data set [5] stood at 5 min.

Regarding `COCC(C)(C)n1cc(C(=O)C(=O)Nc2ccc(OC)nc2)c2ccccc21`, in the data set on FaDu, the CC50 was 137 nM. Also, the outcome in the data set on SK-MEL-28, with SH-SY5Y, in the data set on MES-SA/Dx5, on Tubulin (Sus scrofa) [4], in the data set with SCC-4 and in the data set with MES-SA was Active. In addition, the result at Tubulin (Sus scrofa) [1] was inactive. Moreover, the kinetic solubility in [2] worked out at 10 µM (≈ 3.81 µg/mL). Also, the solubility entry in data set [3] was “soluble”. Further, the IC50 was 2500 nM at Tubulin [10] and 7800 nM at Tubulin [11]. In addition, the half-life at 1 µM in data set [5] worked out at 16 min.

For `CC(=O)O[C@H]1C(=O)[C@@]2(C)[C@H]([C@H](OC(=O)c3ccccc3)[C@]3(O)C[C@H](OC(=O)[C@H](O)[C@@H](NC(=O)c4ccccc4)c4ccccc4)C(C)=C1C3(C)C)[C@]1(OC(C)=O)CO[C@@H]1C[C@@H]2O`, the outcome with MES-SA/Dx5 was inactive.

With `CC(C)Oc1ccc(NC(=O)C(=O)c2cn(C(C)C)c3ccccc23)cn1`, the CC50 in the data set on FaDu amounted to 408 nM. For the same compound, the half-life at 1 µM in data set [5] was 66 min.

In the case of `COc1ccc(NC(=O)C(=O)c2cn(C(C)C)c3ccncc23)cn1`, the CC50 with FaDu is > 10000 nM.

As to `COc1ccc2c(c1)c(C(=O)C(=O)Nc1ccc(OC)nc1)cn2C(C)C`, in the data set on FaDu, the CC50 was > 10000 nM.

`CC[C@]1(O)C[C@H]2CN(CCc3c([nH]c4ccccc34)[C@@](C(=O)OC)(c3cc4c(cc3OC)N(C=O)[C@H]3[C@@](O)(C(=O)OC)[C@H](OC(C)=O)[C@]5(CC)C=CCN6CC[C@]43[C@@H]65)C2)C1`: the result on Tubulin (Sus scrofa) [1] and on Tubulin (Sus scrofa) [4] was Active. In addition, the Ratio IC50 at Tubulin (Sus scrofa) [12] was 2. Further, on Tubulin (Sus scrofa) [6], the result was inactive.

As to `COc1ccc(NC(=O)C(=O)c2cn(C(C)C)c3ccccc23)nn1`, in the data set on FaDu, the CC50 worked out at 2270 nM.

With `COCCc1cc(C(=O)C(=O)Nc2ccc(OC)nc2)c2ccccn12`, in the data set on FaDu, the CC50 stood at 36 nM. The half-life at 1 µM in [5] worked out at 6 min.

On to `COCCn1cc(C(=O)C(=O)Nc2ccc(OC)nc2)c2cccnc21`, for which, in the data set on FaDu, the CC50 was 27 nM. The outcome in the data set on SK-MEL-28, in the data set on SH-SY5Y, in the data set on MES-SA/Dx5, in the data set on SCC-4 and in the data set on MES-SA was Active. The outcome on Tubulin (Sus scrofa) [1] and on Tubulin (Sus scrofa) [4] was inactive. In addition, the IC50 on Tubulin [10] was found to be 940 nM; on Tubulin [11] it was 2600 nM.

As to `CCn1cc(C(=O)C(=O)Nc2ccnc(OC)c2)c2ccccc21`, the CC50 in the data set with FaDu came to 4180 nM.

Consider `CC[C@]1(O)C[C@@H]2CN(CCc3c([nH]c4ccccc34)[C@@](C(=O)OC)(c3cc4c(cc3OC)N(C)[C@H]3[C@@](O)(C(=O)OC)[C@H](OC(C)=O)[C@]5(CC)C=CCN6CC[C@]43[C@@H]65)C2)C1`, for which the outcome with MES-SA/Dx5 was inactive.

Consider `COc1ccc(NC(=O)C(=O)c2cn(CCC(=O)O)c3ccccc23)cn1`, for which, in the data set with FaDu, the CC50 was > 10000 nM. In addition, the solubility (kinetic) in data set [2] is > 200 µM.

Regarding `COc1ccc(NC(=O)C(=O)c2cn(C(C)(C)COCC(=O)O)c3ccccc23)cn1`, in the data set with FaDu, the CC50 was > 10000 nM. The solubility (kinetic) in data set [2] was > 200 µM.

For `COc1ccc(NC(=O)C(=O)c2cc(C(C)C)n3ccccc23)cn1`, the CC50 in the data set with FaDu came out at 160 nM. Also, the result at Tubulin (Sus scrofa) [1] and on Tubulin (Sus scrofa) [4] was inactive. For the same compound, the solubility (kinetic) in data set [2] came out at 10 µM (≈ 3.37 µg/mL). Further, in data set [3], the solubility entry is reported as “soluble”. Further, the half-life at 1 µM in data set [5] was < 5 min.
